Measured values: ChEMBL document CHEMBL2417529, “An expedient, ionic liquid mediated multi-component synthesis of novel piperidone grafted cholinesterase enzymes inhibitors and their molecular modeling study” (Eur J Med Chem, 2013)

Key:
[1] = biological target: Cholinesterase (Equus caballus, UniProt P81908); assay: Inhibition of horse serum BChE using S-butyrylthiocholine chloride as substrate preincubated for 15 mins followed by substrate addition measured after 30 mins by Ellman's microplate assay
Sequence of Cholinesterase (P81908 whole entry): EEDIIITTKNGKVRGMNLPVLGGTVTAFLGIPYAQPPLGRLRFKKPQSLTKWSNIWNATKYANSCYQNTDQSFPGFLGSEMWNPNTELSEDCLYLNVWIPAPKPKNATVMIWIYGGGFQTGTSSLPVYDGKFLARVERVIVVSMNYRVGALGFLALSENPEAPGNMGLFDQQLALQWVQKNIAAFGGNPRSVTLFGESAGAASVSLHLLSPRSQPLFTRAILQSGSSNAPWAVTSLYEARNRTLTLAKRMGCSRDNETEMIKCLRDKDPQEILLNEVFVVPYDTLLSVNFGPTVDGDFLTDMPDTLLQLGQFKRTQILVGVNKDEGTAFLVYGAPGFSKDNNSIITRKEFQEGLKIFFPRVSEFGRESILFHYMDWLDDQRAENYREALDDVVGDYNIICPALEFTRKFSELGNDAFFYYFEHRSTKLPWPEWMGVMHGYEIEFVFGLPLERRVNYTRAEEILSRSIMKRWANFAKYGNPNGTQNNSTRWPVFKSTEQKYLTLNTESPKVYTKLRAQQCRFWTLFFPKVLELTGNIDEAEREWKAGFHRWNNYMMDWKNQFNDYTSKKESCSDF
In short: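 Equine serum BChE preincubated with test samples in 0.1 M sodium phosphate buffer pH 8 for 15 min at 25 °C. DTNB added, then S-butyrylthiocholine chloride (14 mM stock). Colored product read at 412 nm 30 min after reaction start. Final DMSO 1%; triplicates; blank-corrected absorbance; % inhibition versus control; IC50 from five concentrations.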

[2] = Selectivity ratio of IC50 for electric eel AChE to IC50 for horse serum BChE
In short: (§1)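 Ratio of IC50s from Ellman microplate assays in 0.1 M sodium phosphate pH 8 with 1% final DMSO. AChE (Electrophorus electricus) used acetylthiocholine iodide; BChE (equine serum) used S-butyrylthiocholine chloride, each 14 mM stock. Enzyme and sample preincubated 15 min at 25 °C, then DTNB and substrate added. A412 read at 30 min in triplicate; IC50 from five concentrations.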

[3] = biological target: Acetylcholinesterase (Electrophorus electricus, UniProt O42275); assay: Inhibition of electric eel AChE using acetylthiocholine iodide as substrate preincubated for 15 mins followed by substrate addition measured after 30 mins by Ellman's microplate assay
Sequence of Acetylcholinesterase (O42275 whole entry): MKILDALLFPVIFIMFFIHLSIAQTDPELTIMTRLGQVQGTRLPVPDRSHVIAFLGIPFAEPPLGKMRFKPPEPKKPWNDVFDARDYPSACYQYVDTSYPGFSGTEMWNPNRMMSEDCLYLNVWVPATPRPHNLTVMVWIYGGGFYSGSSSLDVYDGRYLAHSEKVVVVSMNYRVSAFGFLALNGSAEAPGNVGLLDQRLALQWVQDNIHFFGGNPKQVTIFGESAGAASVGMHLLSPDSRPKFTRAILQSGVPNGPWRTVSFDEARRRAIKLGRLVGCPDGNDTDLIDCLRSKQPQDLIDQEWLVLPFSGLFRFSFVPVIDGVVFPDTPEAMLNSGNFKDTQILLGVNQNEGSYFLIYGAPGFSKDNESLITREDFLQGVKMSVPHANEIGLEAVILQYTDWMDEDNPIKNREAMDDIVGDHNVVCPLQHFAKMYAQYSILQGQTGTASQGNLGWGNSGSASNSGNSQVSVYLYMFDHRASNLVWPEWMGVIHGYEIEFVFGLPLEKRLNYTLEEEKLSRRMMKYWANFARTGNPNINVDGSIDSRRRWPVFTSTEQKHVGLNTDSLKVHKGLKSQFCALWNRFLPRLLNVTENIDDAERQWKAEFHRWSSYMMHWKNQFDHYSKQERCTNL

[4] = Selectivity ratio of IC50 for horse serum BChE to IC50 for electric eel AChE; in short: as §1

SMILES	IC50 [1] [µM]	Ratio IC50 [2]	IC50 [3] [µM]	Ratio IC50 [4]
CCN1CC2=C(NC(=S)NC2c2cccc([N+](=O)[O-])c2)/C(=C/c2cccc([N+](=O)[O-])c2)C1 (stereo unspecified)	5.11	1.54	7.88	0.65
COc1ccccc1/C=C1\CN(CCN2CCOCC2)CC2=C1NC(=S)NC2c1ccccc1OC (stereo unspecified)	5.93	1.42	8.39	0.71
S=C1NC2=C(CN(CCN3CCOCC3)C/C2=C\c2ccc(Cl)cc2)C(c2ccc(Cl)cc2)N1 (stereo unspecified)	4.28	1.28	5.49	0.78
Cc1ccc(/C=C2\CN(CCN3CCOCC3)CC3=C2NC(=S)NC3c2ccc(C)cc2)cc1 (stereo unspecified)	3.58	2	7.16	0.5
S=C1NC2=C(CN(CCN3CCOCC3)C/C2=C\c2ccccc2Cl)C(c2ccccc2Cl)N1 (stereo unspecified)	2.44	2.77	6.75	0.36
Fc1ccccc1/C=C1\CN(CCN2CCOCC2)CC2=C1NC(=S)NC2c1ccccc1F (stereo unspecified)	2.97	3.14	9.32	0.32
Cc1ccccc1/C=C1\CN(CCN2CCOCC2)CC2=C1NC(=S)NC2c1ccccc1C (stereo unspecified)	1.89	4.31	8.15	0.23
CCN1CC2=C(NC(=S)NC2c2ccccc2F)/C(=C/c2ccccc2F)C1 (stereo unspecified)	4.48	1.24	5.54	0.81
S=C1NC2=C(CN(CCN3CCOCC3)C/C2=C\c2ccc(Cl)cc2Cl)C(c2ccc(Cl)cc2Cl)N1 (stereo unspecified)	5.87	1.47	8.67	0.68
CCN1CC2=C(NC(=S)NC2c2ccccc2)/C(=C/c2ccccc2)C1 (stereo unspecified)	4.2	0.22	0.92	4.56
S=C1NC2=C(CN(CCN3CCOCC3)C/C2=C\c2ccccc2)C(c2ccccc2)N1 (stereo unspecified)	3.23	1.39	4.49	0.72
CCN1CC2=C(NC(=S)NC2c2ccccc2C)/C(=C/c2ccccc2C)C1 (stereo unspecified)	3.93	1.57	6.17	0.64
CCN1CC2=C(NC(=S)NC2c2ccccc2Cl)/C(=C/c2ccccc2Cl)C1 (stereo unspecified)	3.57	2.3	8.22	0.43
CCN1CC2=C(NC(=S)NC2c2ccc(C)cc2)/C(=C/c2ccc(C)cc2)C1 (stereo unspecified)	4.73	1.06	5.02	0.94
Fc1ccc(/C=C2\CN(CCN3CCOCC3)CC3=C2NC(=S)NC3c2ccc(F)cc2)cc1 (stereo unspecified)	3.41	1.97	6.72	0.51
CCN1CC2=C(NC(=S)NC2c2ccc(Cl)cc2Cl)/C(=C/c2ccc(Cl)cc2Cl)C1 (stereo unspecified)	3.61	2.42	8.75	0.41
CCN1CC2=C(NC(=S)NC2c2ccc(F)cc2)/C(=C/c2ccc(F)cc2)C1 (stereo unspecified)	5.98	0.36	2.07	2.76
CCN1CC2=C(NC(=S)NC2c2ccc(Cl)cc2)/C(=C/c2ccc(Cl)cc2)C1 (stereo unspecified)	5.88	0.22	1.29	4.56
CCN1CC2=C(NC(=S)NC2c2ccccc2OC)/C(=C/c2ccccc2OC)C1 (stereo unspecified)	8.13	0.61	4.92	1.65
